Columns and labels:
[1] = biological target: T1, Kappa-type opioid receptor (Cavia porcellus, UniProt P41144); test: Inhibition of [3H]U-69593 binding to Opioid receptor kappa 1 of guinea pig membranes
[2] = biological target: Delta-type opioid receptor (Rattus norvegicus, UniProt P33533); test: Inhibition of [3H]-DADLE binding to Opioid receptor delta 1 of rat brain membranes; assay type: cell membranes, Membrane
[3] = biological target: Mu-type opioid receptor (Rattus norvegicus, UniProt P33535); test: Inhibition of [3H]DAMGO binding to Opioid receptor mu 1 of rat brain membranes; assay type: cell membranes, Membrane
Sequence of Mu-type opioid receptor (Rattus norvegicus, UniProt P33535) (P33535 whole entry): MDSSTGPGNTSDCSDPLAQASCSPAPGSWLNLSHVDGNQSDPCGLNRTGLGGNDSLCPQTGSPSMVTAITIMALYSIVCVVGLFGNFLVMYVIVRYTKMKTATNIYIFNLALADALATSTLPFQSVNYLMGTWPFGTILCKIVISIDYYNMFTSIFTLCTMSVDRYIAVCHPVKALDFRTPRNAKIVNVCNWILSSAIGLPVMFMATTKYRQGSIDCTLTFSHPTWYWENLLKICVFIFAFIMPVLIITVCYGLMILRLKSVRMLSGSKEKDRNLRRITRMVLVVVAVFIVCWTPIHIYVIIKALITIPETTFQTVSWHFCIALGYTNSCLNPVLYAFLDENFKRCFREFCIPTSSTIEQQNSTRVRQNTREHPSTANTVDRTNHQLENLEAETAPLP

[4] = biological target: Mu-type opioid receptor (Cavia porcellus, UniProt P97266); test: The compound was tested for antagonist activity by selective inhibition of [35S]GTP-gamma-S, binding to Opioid receptor mu 1 in Guinea pig caudate stimulated by DAMGO[mu]; assay type: functional
Sequence of Mu-type opioid receptor (Cavia porcellus, UniProt P97266) (P97266 whole entry): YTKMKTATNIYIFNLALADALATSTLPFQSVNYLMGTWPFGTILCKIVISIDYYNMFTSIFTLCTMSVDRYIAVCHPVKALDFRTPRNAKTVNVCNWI
Summary of the method: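 Guinea pig caudate putamen membranes (10 μg/tube) in 50 mM Tris-HCl pH 7.7, 0.1% BSA. Final: 100 mM NaCl, 5 mM MgCl2, 1 mM EDTA, 1 mM DTT, 100 μM GDP, 0.05–0.1 nM [35S]GTP-γ-S, agonist 500 nM or 10 μM, ≥10 antagonist concentrations; 4 h, filtration.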

[5] = biological target: T1, Kappa-type opioid receptor; test: The compound was tested for antagonist activity by selective inhibition of [35S]GTP-gamma-S, binding in Guinea pig caudate stimulated by U69,593 to Opioid receptor kappa 1; assay type: functional

T1 sequence (P41144 whole entry): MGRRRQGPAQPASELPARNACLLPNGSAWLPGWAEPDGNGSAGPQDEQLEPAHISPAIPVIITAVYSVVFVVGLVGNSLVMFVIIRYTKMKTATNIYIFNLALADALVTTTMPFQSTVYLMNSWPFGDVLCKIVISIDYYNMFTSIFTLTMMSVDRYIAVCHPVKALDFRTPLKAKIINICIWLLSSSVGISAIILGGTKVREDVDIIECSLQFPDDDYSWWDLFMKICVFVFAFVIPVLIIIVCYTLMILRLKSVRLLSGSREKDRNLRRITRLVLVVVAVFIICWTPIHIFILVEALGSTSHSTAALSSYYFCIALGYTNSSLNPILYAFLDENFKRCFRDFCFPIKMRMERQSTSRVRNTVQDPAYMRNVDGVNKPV
Sequence of Delta-type opioid receptor (P33533 whole entry): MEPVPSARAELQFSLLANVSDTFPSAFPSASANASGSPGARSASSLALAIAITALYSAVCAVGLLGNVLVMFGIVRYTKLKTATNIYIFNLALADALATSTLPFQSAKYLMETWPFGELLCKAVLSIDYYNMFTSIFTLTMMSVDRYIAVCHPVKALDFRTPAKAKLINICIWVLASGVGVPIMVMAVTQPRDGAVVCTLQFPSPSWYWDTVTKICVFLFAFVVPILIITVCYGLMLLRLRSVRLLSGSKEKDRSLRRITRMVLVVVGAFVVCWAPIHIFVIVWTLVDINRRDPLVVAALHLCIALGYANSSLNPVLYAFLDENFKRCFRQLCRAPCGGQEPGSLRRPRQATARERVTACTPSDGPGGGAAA

**Q.** `C[C@H]1CN(C[C@@H]2C[C@H]2c2ccccc2)CC[C@@]1(C)c1cccc(O)c1` was tested. Which Ki [1] did it give?
**A.** 81.8 nM

**Q.** What about the Ki [2] of the same compound?
**A.** 709 nM

**Q.** And the Ki [3]?
**A.** 1.75 nM

**Q.** Which results are given for `C[C@H]1CN(C2CCCC2)CC[C@@]1(C)c1cccc(O)c1`?
**A.** Ki [1]: 199 nM; Ki [2]: > 7300 nM; Ki [3]: 444 nM

**Q.** For `C[C@H]1CN(CC[C@H](O)C2CCCCC2)CC[C@@]1(C)c1cccc(O)c1`, which Ki [4] is on record?
**A.** 0.021 nM

**Q.** And the Ki [1]?
**A.** 28 nM

**Q.** What about the Ki [2] of the same compound?
**A.** 198 nM

**Q.** What about the Ki [5] of the same compound?
**A.** 0.33 nM

**Q.** And the Ki [3]?
**A.** 0.32 nM

**Q.** How did the Ki [1] turn out when `C[C@H]1CN(Cc2cc3ccccc3s2)CC[C@@]1(C)c1cccc(O)c1` was run?
**A.** > 690 nM

**Q.** What about the Ki [2] of the same compound?
**A.** 1580 nM

**Q.** What about the Ki [3] of the same compound?
**A.** 21.2 nM

**Q.** What does the source list for `C[C@H]1CN(C2CCCC(O)(c3ccccc3)C2)CC[C@@]1(C)c1cccc(O)c1` (stereo partly drawn)?
**A.** Ki [1]: 674 nM; Ki [2]: > 7300 nM; Ki [3]: 203 nM

**Q.** How did the Ki [4] turn out when `C[C@H]1CN(C/C=C/c2ccccc2Cl)CC[C@@]1(C)c1cccc(O)c1` was run?
**A.** 0.026 nM

**Q.** And the Ki [1]?
**A.** 35.8 nM

**Q.** What about the Ki [2] of the same compound?
**A.** 168 nM

**Q.** And the Ki [5]?
**A.** 0.567 nM

**Q.** And the Ki [3]?
**A.** 1.12 nM

**Q.** With `C[C@H]1CN(C/C=C/c2ccccc2)CC[C@@]1(C)c1cccc(O)c1` as the compound, how does the Ki [4] read?
**A.** 0.039 nM

**Q.** And the Ki [1]?
**A.** 122 nM

**Q.** And the Ki [2]?
**A.** 322 nM

**Q.** What about the Ki [5] of the same compound?
**A.** 1.04 nM

**Q.** And the Ki [3]?
**A.** 0.74 nM

**Q.** For `Cc1ccccc1/C=C/CN1CC[C@@](C)(c2cccc(O)c2)[C@@H](C)C1`, which Ki [4] is on record?
**A.** 0.013 nM

**Q.** What about the Ki [1] of the same compound?
**A.** 38.9 nM

**Q.** What about the Ki [2] of the same compound?
**A.** 142 nM

**Q.** What about the Ki [5] of the same compound?
**A.** 0.17 nM

**Q.** And the Ki [3]?
**A.** 0.86 nM

**Q.** `C[C@H]1CN(C2CCCC(O)C2)CC[C@@]1(C)c1cccc(O)c1` (stereo partly drawn) was tested. Which Ki [1] did it give?
**A.** 1150 nM

**Q.** And the Ki [2]?
**A.** > 7300 nM

**Q.** Which results are given for `C[C@H]1CN(Cc2cc3ccccc3o2)CC[C@@]1(C)c1cccc(O)c1`?
**A.** Ki [1]: > 690 nM; Ki [2]: 1450 nM; Ki [3]: 22.2 nM

**Q.** `C[C@H]1CN(C2CCCCC2)CC[C@@]1(C)c1cccc(O)c1` was tested. Which Ki [1] did it give?
**A.** 315 nM

**Q.** What about the Ki [2] of the same compound?
**A.** > 7300 nM

**Q.** And the Ki [3]?
**A.** 1280 nM

**Q.** `C[C@H]1CN(C/C=C\c2ccccc2)CC[C@@]1(C)c1cccc(O)c1` was tested. Which Ki [1] did it give?
**A.** 298 nM

**Q.** And the Ki [2]?
**A.** 931 nM

**Q.** And the Ki [3]?
**A.** 11.4 nM

From ChEMBL document CHEMBL1131238, “Investigation of the N-substituent conformation governing potency and mu receptor subtype-selectivity in (+)-(3R, 4R)-dimethyl-4-(3-hydroxyphenyl)piperidine opioid antagonists” (J Med Chem, 1998)
